Reference: ChEMBL document CHEMBL4024790 (J Med Chem, 2018)
The source made the active and inactive calls. The rule behind the calls is not given here.

Experiments:
Mus musculus [1] = species on record: Mus musculus; experiment: Increase in cGMP level in CD-1 mouse brain hippocampus assessed as unbound brain concentration required to show the effect by immunoassay; format: functional
Summary of the method: (§1)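 CD-1 mice dosed SC (solution in 20% SBE-β-CD with 2 molar equivalents 1N HCl, 1 mL/kg); euthanized by focused microwave irradiation of brain; cortex, striatum, hippocampus homogenized in 0.5 N HCl, centrifuged; cyclic nucleotides in supernatant by enzyme immunoassay. Unbound brain exposure from satellite animals; dose-response and time-course data combined with linear model; one-way ANOVA with Fisher's PLSD.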

Rattus norvegicus [2] = species on record: Rattus norvegicus; experiment: Cardiotoxicity in rat up to 1 month by microscopic method; format: toxicity
Plasma = experiment: Drug uptake in rat plasma at 5 to 250 mg/kg/day, po up to 15 days by microscopic method; format: ADME, organism-based; settings: in vivo, 360 h
Summary of the method: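 Exploratory rat toxicity study, oral dosing at 5, 50 and 250 mg/kg/day for up to 15 days, with microscopic examination of heart and vasculature and measurement of plasma and brain exposure.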

Cytochrome P450 2C19 = Cytochrome P450 2C19 (Homo sapiens, UniProt P33261); experiment: Inhibition of recombinant human CYP2C19; format: ADME; settings: recombinant enzyme
Cytochrome P450 2C19, sequence (P33261 whole entry): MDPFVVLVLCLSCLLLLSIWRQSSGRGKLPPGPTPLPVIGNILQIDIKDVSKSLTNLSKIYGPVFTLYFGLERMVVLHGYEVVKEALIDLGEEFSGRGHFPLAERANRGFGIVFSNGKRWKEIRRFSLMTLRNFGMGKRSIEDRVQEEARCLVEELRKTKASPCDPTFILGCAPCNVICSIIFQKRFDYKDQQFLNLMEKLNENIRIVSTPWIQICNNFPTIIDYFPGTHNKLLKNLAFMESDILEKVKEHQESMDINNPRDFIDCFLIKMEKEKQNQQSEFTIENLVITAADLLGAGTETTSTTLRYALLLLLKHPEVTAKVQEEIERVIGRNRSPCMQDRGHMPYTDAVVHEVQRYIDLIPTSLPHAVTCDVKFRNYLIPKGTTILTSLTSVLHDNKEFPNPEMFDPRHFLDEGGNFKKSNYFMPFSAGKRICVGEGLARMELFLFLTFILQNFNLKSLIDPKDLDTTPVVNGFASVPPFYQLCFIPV

[3] = Drug metabolism in human hepatocytes assessed as 3-(7-methyl-5-(1-methyl-5-(5-(trifluoromethyl)pyridin-2-yl)-1H-pyrazol-4-yl)imidazo[1,5-f][1,2,4]triazin-4-ylamino)propanoic acid formation at 1 to 50 uM after 1 hr by LC-MS/MS analysis; format: ADME, cell-based, Hepatocyte
Summary of the method: (§2)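 Rat, dog or human liver microsomes or hepatocytes (P450 0.35–0.5 µM final) incubated with compound at 1, 10 or 50 µM in 100 mM phosphate buffer with 1 mM NADP regenerating system, 37°C for 1 h; quenched with 4 volumes acetonitrile, centrifuged, supernatant evaporated, reconstituted in 5% aqueous acetonitrile and analysed by reversed-phase LC.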

[4] = Drug metabolism in human hepatocytes assessed as 1-(7-methyl-5-(1-methyl-5-(5-(trifluoromethyl)pyridin-2-yl)-1H-pyrazol-4-yl)imidazo[1,5-f][1,2,4]triazin-4-yl)azetidin-3-ol formation at 1 to 50 uM after 1 hr by LC-MS/MS analysis; format: ADME, cell-based, Hepatocyte; summary of the method: as §2
[5] = Plasma clearance in beagle dog at 0.3 mg/kg, iv by LC-MS/MS analysis; format: ADME, organism-based, Canis lupus familiaris
Summary of the method: (§3)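 Single iv dose to male Wistar-Han rats (1 mg/kg) or dogs (0.3 mg/kg), given as a solution in 20% (w/v) SBECD with HCl. Dose volume 1 mL/kg in rats and 0.4 mL/kg in dogs. Blood taken by carotid artery cannula from 2 min to 24 h into K2EDTA (rat) or K3EDTA (dog) tubes. Plasma analysed by LC-MS/MS with positive electrospray after acetonitrile precipitation with internal standard.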

[6] = Ratio of unbound brain concentration to unbound plasma concentration in iv or sc dosed Wistar Han rat; format: ADME, organism-based; settings: brain and plasma, read-out: K(p,uu,brain)
Summary of the method: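 Compound given sc to mice, iv and/or sc to rats, po to dogs and sc to monkeys; sc doses as a solution in 20% SBE-BCD + 2 molar equiv 1N HCl. Plasma, whole brain and CSF taken at matched times from 2 min to 24 h and quantified by LC-MS/MS. Fraction unbound in plasma and brain homogenate (diluted 4-fold, dilution factor 5 applied) by 6 h equilibrium dialysis against phosphate buffer at 37°C.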

Mus musculus [7] = species on record: Mus musculus; experiment: Increase in cGMP level in CD-1 mouse brain hippocampus by immunoassay; format: functional
Summary of the method: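 CD-1 mice given compound; brains fixed by focused microwave irradiation, and cortex, striatum and hippocampus dissected and homogenized in 0.5 N HCl, then centrifuged. cGMP in the supernatant measured by enzyme immunoassay. Unbound brain concentration taken from satellite animals. Dose-response and time-course data combined, and a linear Cbu–cGMP model fitted. The Cbu E50 is the projected Cbu giving a 50% rise in cGMP. Statistics by one-way ANOVA with Fisher's PLSD, p<0.05.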

[8] = Terminal half life in Wistar Han rat at 1 mg/kg, iv by LC-MS/MS analysis; format: ADME, organism-based; settings: in vivo, read-out: beta t1/2 (converted); summary of the method: as §3
[9] = Cmax in beagle dog at 5 mg/kg, po administered via gavage by LC-MS/MS analysis; format: ADME, organism-based, Canis lupus familiaris; parameters: dose 5 mg/kg, route oral; settings: in vivo
[10] = Intrinsic clearance in human hepatocytes; format: ADME, cell-based, Hepatocyte; settings: read-out: CLH
[11] = AUC (0 to infinity) in Wistar Han rat at 5 mg/kg, po administered via gavage by LC-MS/MS analysis; format: ADME, organism-based; parameters: dose 5 mg/kg, route oral, time infinity; settings: in vivo
[12] = Drug metabolism in rat hepatocytes assessed as 3-(7-methyl-5-(1-methyl-5-(5-(trifluoromethyl)pyridin-2-yl)-1H-pyrazol-4-yl)imidazo[1,5-f][1,2,4]triazin-4-ylamino)propanoic acid formation at 1 to 50 uM after 1 hr by LC-MS/MS analysis; format: ADME, cell-based, Hepatocyte; summary of the method: as §2
[13] = Passive permeability in RRCK cells; format: ADME, cell-based, Canis lupus familiaris, MDCKII-LE; settings: dog, MDCK; read-out: permeability
[14] = Oral bioavailability in beagle dog at 5 mg/kg administered via gavage by LC-MS/MS analysis; format: ADME, organism-based, Canis lupus familiaris; settings: in vivo
[15] = Terminal half life in Wistar Han rat at 5 mg/kg, po administered via gavage by LC-MS/MS analysis; format: ADME, organism-based; settings: in vivo, read-out: beta t1/2 (converted)
Rattus norvegicus [16] = experiment: Reversal of ketamine-induced working memory deficit in Long Evans rat assessed as unbound brain concentration required to show effect at 0.32 mg/kg, sc by radial arm maze assay; format: functional, organism-based
Summary of the method: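 Rats trained in a radial arm maze working-memory task, with deficit induced by ketamine. Compound dosed sc; errors compared with vehicle + ketamine. N = 20–23 per group, Hochberg test. Cbu at the tested doses estimated from satellite pharmacokinetic animals.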

Rattus norvegicus [17] = experiment: Antipsychotic activity in Long Evans rat at 0.32 to 3.2 mg/kg, sc by conditioned avoidance responding assay; format: functional, organism-based
Summary of the method: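 Rats dosed SC at 0.32, 1.0 and 3.2 mg/kg; conditioned avoidance responding also run in combination with risperidone 0.032 mg/kg.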

Liver [18] = experiment: Drug metabolism in human liver microsomes assessed as 3-(7-methyl-5-(1-methyl-5-(5-(trifluoromethyl)pyridin-2-yl)-1H-pyrazol-4-yl)imidazo[1,5-f][1,2,4]triazin-4-ylamino)propanoic acid formation at 1 to 50 uM after 1 hr by LC-MS/MS analysis; format: ADME, microsome; summary of the method: as §2
Liver [19] = experiment: Drug metabolism in dog liver microsomes assessed as 1-(7-methyl-5-(1-methyl-5-(5-(trifluoromethyl)pyridin-2-yl)-1H-pyrazol-4-yl)imidazo[1,5-f][1,2,4]triazin-4-yl)azetidin-3-ol formation at 1 to 50 uM after 1 hr by LC-MS/MS analysis; format: ADME, Canis lupus familiaris, microsome; summary of the method: as §2
[20] = Cmax in Wistar Han rat at 1 mg/kg, iv by LC-MS/MS analysis; format: ADME, organism-based; parameters: dose 1 mg/kg, route intravenous; settings: in vivo
Summary of the method: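 Male Wistar-Han rats given single 1 mg/kg IV; beagle dogs 0.3 mg/kg IV; solution in 20% (w/v) sulfobutyl ether β-cyclodextrin with hydrochloric acid, 1 mL/kg (rat) or 0.4 mL/kg (dog). Blood via carotid artery cannula between 2 min and 24 h into EDTA tubes; plasma analysed by LC-MS/MS with positive electrospray.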

Mus musculus [21] = species on record: Mus musculus; experiment: Effect on cAMP level in CD-1 mouse brain striatum by immunoassay; format: functional; summary of the method: as §1
Mus musculus [22] = experiment: In vivo effect on phosphorylated CREB level in CD-1 mouse brain striatum by immunoassay; format: functional, organism-based
Rattus norvegicus [23] = species on record: Rattus norvegicus; experiment: Toxicity in rat assessed as effect on skeletal muscle up to 1 month by microscopic method; settings: in vivo
Rattus norvegicus [24] = species on record: Rattus norvegicus

Drug uptake (Plasma): Active
inhibition (INH) (Cytochrome P450 2C19): Not Active
Drug metabolism [3]: Metabolite_Detected
Drug metabolism [4]: Metabolite_Detected
clearance [5]: 12.3 mL/min/kg
Kp uu [6]: 0.71
half-life [8]: 1.1 h
Cmax [9]: 1770 ng/mL
CLint scaled [10]: 44 mL/min/kg
AUC(0-inf) [11]: 312 ng·h/mL
Drug metabolism [12]: Metabolite_Detected
Papp [13]: 26 ×10⁻⁶ cm/s
bioavailability [14]: 57%
half-life [15]: 1.4 h
Drug metabolism (Liver [18]): Metabolite_Detected
Drug metabolism (Liver [19]): Metabolite_Detected
Cmax [20]: 1020 ng/mL
Compound: Cc1nc(-c2cnn(C)c2-c2ccc(C(F)(F)F)cn2)c2c(N3CCC3)ncnn12 [PF-05180999]
fEC50 (Mus musculus [1]): 116.3 nM
Activity (Rattus norvegicus [2]): Non-Toxic
Activity (Mus musculus [7]): Dose-dependent effect
Drug uptake(free) (Rattus norvegicus [16]): 12.5 nM
Activity (Rattus norvegicus [17]): inactive
Activity (Mus musculus [21]): inactive
Activity (Mus musculus [22]): inactive
Activity (Rattus norvegicus [23]): Toxic
fIC50 (Rattus norvegicus [24]): 9 nM
